Results: ChEMBL document CHEMBL2346503, “Synthesis and evaluation of novel (18)F-labeled spirocyclic piperidine derivatives as σ1 receptor ligands for positron emission tomography imaging” (J Med Chem, 2013)

What was measured:
Type in all cases: ADME, organism-based
[1] = test system: Lung; test: Biodistribution in ICR mouse lung assessed as reduction in radiotracer uptake at 370 kBq, iv after 60 minutes by gamma-counting analysis in presence of SA4503 relative to control; set-up: scale not given: the % may be the effect or the level left; details: in vivo, 1 h
Outline: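 Male ICR mice got saline or SA4503 (0.1 mL; 2, 5, 10 or 2.2 μmol/kg) via tail vein 5 min before 370 kBq tracer (0.1 mL) iv. They were decapitated at 60 min and tissues γ-counted. Percent change was taken against saline controls, with two-tailed Student's t test, p ≤ 0.05.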

[2] = test system: Brain; test: Biodistribution in ICR mouse brain assessed as reduction in radiotracer uptake at 370 kBq, iv after 60 minutes by gamma-counting analysis in presence of tamoxifen; details: in vivo, 1 h
Outline: (§1)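 Male ICR mice got saline or a blocker (haloperidol, (S)-(−)-raclopride, fluvoxamine or tamoxifen; 0.1 mL, 2.2 μmol/kg) via tail vein 5 min before 370 kBq tracer iv. Brain was γ-counted at 60 min and compared with saline controls by two-tailed Student's t test, p ≤ 0.05.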

[3] = test system: Cortex; test: Biodistribution in Sprague-Dawley rat cortex at 23 MBq, iv after 60 mins by microPET imaging/CT study in presence of haloperidol; details: in vivo, 1 h
Outline: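 Sprague-Dawley rats under isoflurane (1.5–2.5%) in oxygen received 23 MBq radiotracer (0.2 mL saline) via tail vein. Blocking animals were pre-injected with haloperidol (0.2 mL, 1 mg/kg) 5 min before the tracer. MicroPET emission was acquired for 30 min starting 60 min post-injection, followed by a 5 min CT scan; images were summed over 60–90 min.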

[4] = test system: Brain; test: Biodistribution in ICR mouse brain assessed as reduction in radiotracer uptake at 370 kBq, iv after 60 minutes by gamma-counting analysis in presence of haloperidol; details: in vivo, 1 h; outline: as §1
[5] = test system: Brain; test: Metabolic stability in ICR mouse brain at 18.5 MBq, iv after 30 mins by HPLC analysis; details: in vivo, 0.5 h
Outline: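 Male ICR mice given radiotracer iv (18.5 MBq, 0.2 mL), killed at 30 min. Brain and liver were homogenized in ice-cold PBS (0.01 M, pH 7.4) and extracted with ice-cold MeCN. Supernatants were filtered, concentrated and analysed by radio-HPLC on a C18 column, acetonitrile/water with 0.1% TFA (45:55), 1 mL/min.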

[6] = test system: Cortex; test: Drug uptake in Sprague-Dawley rat temporal cortex auditory area at 12.2 MBq, iv after 60 mins by autoradiography; details: in vivo, 1 h
Outline: (§2)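 [¹⁸F]-labelled tracer (0.2 mL, 12.2 MBq) given intravenously to conscious Sprague-Dawley rats (n = 3). Each rat was killed by cervical dislocation 60 min after injection. The brain was removed and frozen in liquid nitrogen, and 20 μm coronal sections were cut on a cryostat for ex vivo autoradiography of regional radioactivity.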

[7] = test system: Thalamus; test: Drug uptake in Sprague-Dawley rat thalamus at 12.2 MBq, iv after 60 mins by autoradiography; details: in vivo, 1 h; outline: as §2

[18F]CCOc1ccc(CN2CCC3(CC2)OCc2ccccc23)cc1
Activity [1]: 71%
Drug uptake [2]: Active
Drug uptake [3]: Active
Drug uptake [4]: Active
Stability [5]: Stable
Drug uptake [6]: Active
Drug uptake [7]: Active
